Experiment [1] is described as follows: Inhibition of Saccharomyces cerevisiae alpha-glucosidase using PNPG as substrate preincubated for 10 mins followed by substrate addition measured after 30 mins. The method, boiled down:
(§1)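 Enzyme 0.1 U/mL final in 0.1 M potassium phosphate, pH 6.8, with compound added from DMSO; 10 min at 37 ℃, then PNPG at 1 mmol/L final, another 30 min at 37 ℃. Absorbance read at 405 nm against a no-compound control. Line 1 screened at a single 100 µM; IC50 from the %inhibition–concentration plot. Duplicates, means taken.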

The test system of experiment [2] is Saccharomyces cerevisiae. Kind of experiment: Inhibition of Saccharomyces cerevisiae alpha-glucosidase at 100 uM using PNPG as substrate preincubated for 10 mins followed by substrate addition measured after 30 mins relative to control. The settings on record: time 40.0 min. The method, boiled down:
as §1

Experiment [3] concerns Saccharomyces cerevisiae. The experiment can be described thus: Reversible inhibition of Saccharomyces cerevisiae alpha-glucosidase. The method, boiled down:
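Rate (ΔOD/min) was plotted against α-glucosidase concentration at several fixed inhibitor levels, 0–35 µM. Conditions otherwise as in the PNPG 405 nm assay at pH 6.8 and 37 ℃.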

Experiment [4] has as its system Saccharomyces cerevisiae. Kind of experiment: Mixed type inhibition of Saccharomyces cerevisiae alpha-glucosidase assessed as equilibrium constant for free enzyme using varying level of PNPG as substrate by Lineweaver-Burk double reciprocal plot analysis. The essentials:
(§2)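 Run as the PNPG/phosphate pH 6.8, 37 ℃, 405 nm assay, but with compound concentration varied together with either PNPG or enzyme level. Lineweaver-Burk plots were made. KI (free enzyme) and KIS (enzyme–substrate complex) were taken from apparent Km/Vmax and 1/Vmax plotted against inhibitor concentration.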

In experiment [5] the test system is Saccharomyces cerevisiae. Kind of experiment: Mixed type inhibition of Saccharomyces cerevisiae alpha-glucosidase assessed as equilibrium constant for enzyme substrate complex using varying level of PNPG as substrate by Lineweaver-Burk double reciprocal plot analysis. The essentials: as §2

The structures appear in SMILES notation. The source made the active and inactive calls. The rule behind the calls is not given here.

In the case of `COc1cc(/C=C/C(=O)Oc2cc(=O)oc3ccccc23)ccc1O`, the IC50 in experiment [1] is above 100 µM. This compound also registered an inhibition in the experiment with Saccharomyces cerevisiae [2] of 19.5%.
Take `O=C(/C=C/c1ccc(C(F)(F)F)cc1)Oc1cc(=O)oc2ccccc12`: in experiment [1], the IC50 is above 100 µM. The inhibition with Saccharomyces cerevisiae [2] worked out at 41.9%.
On to `Cc1ccc(/C=C/C(=O)Oc2ccc3ccc(=O)oc3c2)cc1`, for which, in experiment [1], half-maximal inhibition (IC50) required 94.5 µM. In the experiment with Saccharomyces cerevisiae [2], this compound had an inhibition of 54.7%.
In experiment [1], `O=C(/C=C/c1ccccc1)Oc1ccc2ccc(=O)oc2c1` [7-CINNAMOYLOXYCOUMARIN] gave an IC50 above 100 µM. This compound also had an inhibition in the experiment on Saccharomyces cerevisiae [2] of 45.6%.
Consider `COc1cc(/C=C/C(=O)Oc2ccc3ccc(=O)oc3c2)ccc1O`, for which the IC50 in experiment [1] was above 100 µM. Besides, the inhibition in the experiment on Saccharomyces cerevisiae [2] stood at 20.3%.
In experiment [1], `COc1ccc(/C=C/C(=O)Oc2cc(=O)oc3ccccc23)cc1` returned a half-maximal inhibitory concentration (IC50) of 36.9 µM. Besides, the inhibition in the experiment with Saccharomyces cerevisiae [2] stood at 73.2%.
In the same order, the values of `O=C(/C=C/c1ccc(Br)cc1)Oc1ccc2ccc(=O)oc2c1` are above 100 µM and 30.1%.
With `Cc1ccc(/C=C/C(=O)Oc2cc(=O)oc3ccccc23)cc1`, the IC50 in experiment [1] was 13 µM. This compound registered an inhibition with Saccharomyces cerevisiae [2] of 89.9%. Besides, the inhibition entry with Saccharomyces cerevisiae [3] is “Active”. Also, the Ke in the experiment on Saccharomyces cerevisiae [4] amounted to 27 µM; in the experiment with Saccharomyces cerevisiae [5], 13.7 µM.
`O=C(/C=C/c1ccc(F)cc1)Oc1ccc2ccc(=O)oc2c1` had an IC50 in experiment [1] above 100 µM. This compound had an inhibition with Saccharomyces cerevisiae [2] of 26.2%.
`O=C(/C=C/c1ccc(C(F)(F)F)cc1)Oc1ccc2ccc(=O)oc2c1` had an IC50 in experiment [1] above 100 µM. This compound gave an inhibition in the experiment on Saccharomyces cerevisiae [2] of 38.2%.
The compound `O=c1ccc2ccc(O)cc2o1` [UMBELLIFERONE] had an IC50 in experiment [1] of 9000 µM.
As to `O=C(/C=C/c1ccc(Cl)cc1)Oc1cc(=O)oc2ccccc12`, in experiment [1], the IC50 was above 100 µM. The compound also came in with an inhibition in the experiment with Saccharomyces cerevisiae [2] of 33.1%.
On the same counts, the results for `O=C(/C=C/c1ccc(Cl)cc1)Oc1ccc2ccc(=O)oc2c1` are above 100 µM and 29.9%.
For `COc1ccc(/C=C/C(=O)Oc2ccc3ccc(=O)oc3c2)cc1`, in experiment [1], the IC50 was above 100 µM. Moreover, the inhibition in the experiment with Saccharomyces cerevisiae [2] was 20.2%.
In turn, `O=C(/C=C/c1ccc(O)cc1)Oc1ccc2ccc(=O)oc2c1` returned an IC50 in experiment [1] above 100 µM. In the experiment with Saccharomyces cerevisiae [2], this compound came in with an inhibition of 13.1%.
As to `O=C(/C=C/c1ccc(Br)cc1)Oc1cc(=O)oc2ccccc12`, inhibition in experiment [1] was half-maximal at 69.3 µM (IC50). In the experiment with Saccharomyces cerevisiae [2], this compound yielded an inhibition of 61%.
`O=C(O)/C=C/c1ccccc1` [CINNAMIC ACID] yielded an IC50 in experiment [1] of 15000 µM.
`O=C(/C=C/c1ccc(F)cc1)Oc1cc(=O)oc2ccccc12`: the midpoint of inhibition in experiment [1], the IC50, lay at 41.7 µM. In the experiment with Saccharomyces cerevisiae [2], this compound had an inhibition of 68.5%.
For `C[C@H]1[C@H](C)CC[C@]2(C(=O)O)CC[C@]3(C)C(=CC[C@@H]4[C@@]5(C)CC[C@H](O)C(C)(C)[C@@H]5CC[C@]43C)[C@H]12` [URSOLIC ACID], the half-inhibitory concentration (IC50) in experiment [1] stood at 11.4 µM.
In the case of `O=C(/C=C/c1ccccc1)Oc1cc(=O)oc2ccccc12`, the IC50 in experiment [1] amounted to 19.6 µM. The inhibition with Saccharomyces cerevisiae [2] came to 83.5%. Moreover, the inhibition entry in the experiment with Saccharomyces cerevisiae [3] is “Active”. Also, the figures for the Ke with Saccharomyces cerevisiae [4] and with Saccharomyces cerevisiae [5] were 27.4 µM and 13 µM, respectively.
`O=C(/C=C/c1ccc(O)cc1)Oc1cc(=O)oc2ccccc12`: the IC50 in experiment [1] is above 100 µM. In addition, in the experiment on Saccharomyces cerevisiae [2], the inhibition was found to be 33.2%.

Source of the values: ChEMBL document CHEMBL4680172, “Synthesis and biological evaluation of coumarin derivatives as α-glucosidase inhibitors” (Eur J Med Chem, 2020).
